From ChEMBL document CHEMBL4513216, “Probing the Open Global Health Chemical Diversity Library for Multistage-Active Starting Points for Next-Generation Antimalarials” (ACS Infect Dis, 2020)

Assay: Toxicity liver stage against HepG2, at 10uM
Format: cell-based
Parameters: test concentration 10 uM, cell line HepG2-A16-CD81EGFP
Conditions: human, HepG2-A16-CD81EGFP cells; read-out: INHIBITION
Method in brief: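 Uninfected HepG2-A16-CD81EGFP cells, 3 × 10^3 per well, 1536-well, plated on prespotted compound at 10 μM final, parasite-free screening media added to match infected plates; puromycin 10 μM positive, DMSO 0.5% negative; run in parallel with 48 h PbLuc assay at 37 °C, 5% CO2; viability by CellTiter-Glo luminescence, normalized to controls.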

SMILES	cytotoxicity at 10 µM
O=S(=O)(NC[C@H]1C[C@@H]2CCN1C[C@@H]2CN1CCCC1)c1ccc(Cl)cc1	-4.38%
COC(=O)[C@@H]1Cc2ncn(C)c2CN1S(=O)(=O)c1ccc(OC)cc1	-4.13%
O=C(NCCCO)c1cc(-c2ccc3c(c2)CCO3)n[nH]1	-4.24%
CC(C)C1SCC(=O)Nc2c1cnn2C(C)C (configuration not stated)	4%
Cc1ccccc1-n1ncc2c(=O)n(CCN3CCCCC3)cnc21	-8.47%
O=C1CCC2(CCN(S(=O)(=O)c3ccccc3)CC2)N1CC1CC1	3.41%
Cc1ccc(C(=O)N2CCC3(CC2)CC(NC(=O)C(C)C)CO3)cc1 (configuration not stated)	-1.89%
COCCN1C(=O)CCC12CCN(C(=O)CNC(C)=O)CC2	3.47%
Cc1ccc(N2CC3(CCN(S(=O)(=O)C4CC4)C3)C2)nn1	10.6%
CN1CCCc2sc(C(=O)NC3CC3)nc21	-149%
O=S(=O)(C1CC1)N1CCCC2(COCCN(c3nncs3)C2)C1 (configuration not stated)	5.22%
CCOC(=O)CN1C[C@@H]2OCCN(c3ncc(F)cn3)[C@@H]2C1	20.2%
Cc1nc(CN2CCO[C@H]3CN(C(=O)c4cccn4C)C[C@H]32)cs1	-136%
COc1ccc(C2OC(COc3ccccc3Br)=NN2C(C)=O)cc1 (configuration not stated)	3.56%
O=C(NCc1ccco1)[C@H]1C[C@H]2OCC[C@H]2N(S(=O)(=O)C2CC2)C1	-1.48%
COCCC(=O)N1CCN(C)c2ncccc2C1	-8.28%
Cn1cc(-c2cnc(N3CCCC3)nc2)cc1C(=O)O	-16.3%
Cc1cccc(CNC(=O)CC2CCN(C(=O)C(C)C)CC2)n1	7.45%
COCC(=O)N1CCC(c2cc(-c3ccc(OC)cc3)n[nH]2)C1 (configuration not stated)	-10.3%
CNc1cccc(C2CN(C(=O)CNS(C)(=O)=O)CCO2)n1 (configuration not stated)	-2.24%
CS(=O)(=O)N1CCCC1c1cccc(Cc2ccccc2F)n1 (configuration not stated)	-13.2%

SMILES	cytotoxicity at 10 µM
Cc1nc(C(C)C)sc1C(=O)N1CCC(C(N)=O)CC1	1.68%
Cc1cc(C(=O)Nc2ccc(OCCN3CCN(C)CC3)cc2)[nH]n1	-2.51%
O=C(NCCNc1ncccn1)c1ccc(OCc2ccccc2)nc1	17%
CC(C1CC1)N(C)Cc1nnc(-c2ccc(Br)s2)o1 (configuration not stated)	-11.2%
Cc1ccc(CN2CCC(CNC(=O)Cn3cncn3)CC2)cc1	1.22%
CCN1CC(COC(=O)c2ccccc2Cl)CC1=O (configuration not stated)	-1.54%
CC(C)COCCNC(=O)NC1CCCN(c2cnn(C)c2)C1 (configuration not stated)	9.39%
CN(Cc1cc(Br)cn1C)C(=O)c1cc(Cl)ccn1	-11%
O=C(Nc1ccccc1F)N(CCO)CCOCC(F)(F)F	1.1%
CC(C(=O)N1CCN(c2ccc(F)cc2)CC1)n1ccnc1 (configuration not stated)	1.05%
COC(=O)CCNC(=O)c1ccc(NC(=O)N(C)CC(C)C)cc1	9.13%
CC(C)C(=O)NCc1ccccc1NS(=O)(=O)c1ccccc1	9.05%
Cc1ccc(O)c(C(=O)N2CCC(CNC(=O)OC(C)(C)C)C2)c1 (configuration not stated)	16.4%
CC(C)=CCNC1CCCN(c2ccc(C)nn2)C1 (configuration not stated)	5.23%
NS(=O)(=O)CCN1CCOC(c2ccc(Cl)cc2)C1 (configuration not stated)	-0.317%
COCCN1CCN(CC(=O)N(C)Cc2ccccc2)CC1C (configuration not stated)	-144%
O=C(Nc1cc(-c2ccccc2)on1)N1CC[C@H](O)C1	4.98%
Nc1nccnc1C(=O)N(Cc1ccco1)CC1CCCO1 (configuration not stated)	8.13%
Cc1occc1C(=O)N1CCC(C(O)c2ccc(Cl)cc2)CC1 (configuration not stated)	-0.342%
CNC(=O)c1csc(-c2ccoc2)n1	-5.64%
Cc1cccc(C)c1OCCCN1CCC(n2cncn2)CC1	-24.3%

SMILES	cytotoxicity at 10 µM
CNC(=O)NC(=O)CCSCc1cc(Cl)cc2cccnc12	-8.06%
Cc1ccccc1CS(=O)(=O)CC(=O)N(C)Cc1ccccc1F	-0.969%
N#Cc1ccc(N2CCN(c3nccs3)CC2)nc1	31%
CC1CCC(NS(=O)(=O)CC(=O)Nc2ccccc2N2CCCC2)CC1 (configuration not stated)	3.75%
CN(CC(F)F)C(=O)c1cn(-c2ccc(Br)cc2)cn1	1.73%
CCc1ncc(C(=O)NCCNC(=O)Cc2ccc(F)cc2)s1	-2.57%
Cc1cccc(NC(=O)c2sccc2C)n1	-1.45%
Cc1noc(C)c1CN1CCn2cc(CN3CCOCC3)nc2C1	4.71%
Cc1cc(C)cc(CN2CCN(C(=O)C3CCC3)[C@@H]3CS(=O)(=O)C[C@@H]32)c1	-1.38%
Cc1cc(C)c2c(N(C)CC3COCCO3)ncnc2n1 (configuration not stated)	-133%
CCSc1ncc(CN2CCN(c3nc(C)cnc3C)CC2)cn1	5.84%
Cc1ncsc1CCN(C)C(=O)CCc1nc2cccnc2n1C	-149%
COc1nccc(N2CC[C@@H](N3CCC(O)CC3)[C@H](O)C2)c1C#N	-152%
O=C1CCC2(CCN(CC[C@@H](O)c3ccccc3)CC2)CN1CC1CC1	4.51%
CCOc1cccc(CN2CCCC(Nc3ccc(F)cc3)C2)c1O (configuration not stated)	-8.93%
c1ncn(Cc2nnc(C3CCN(C4CCOCC4)CC3)n2C2CC2)n1	-3.51%
COCc1noc(CNc2nc(C3CCCC3)nc3c2CCNCC3)n1	0.0228%
CCCOCCCNc1nccc(-c2cn(C)nc2C)n1	-10.5%
Cn1nccc1CNC(=O)CCn1nc(C(F)(F)F)cc1C1CC1	-8.74%
COc1ccc(CN2CCC3(CC(Nc4ccncn4)C3)C2)c(OC)c1 (configuration not stated)	2.43%
Cc1ccc(NC(=O)C2CSCN2C(=O)c2cnsn2)c(C)c1 (configuration not stated)	-0.955%

SMILES	cytotoxicity at 10 µM
Cn1cc(CC2CCN(C(=O)NCc3cccc(C(N)=O)c3)C2)cn1 (configuration not stated)	-4.25%
Cc1noc2ncc(C(=O)NCC3CCS(=O)(=O)C3)cc12 (configuration not stated)	-18.9%
Cc1noc(C)c1C(=O)N1CCCC1c1c(C)nn(C)c1C (configuration not stated)	-5.68%
CC(C)CCCNC(=O)Nc1ccc(C(N)=O)c(Cl)c1	4.69%
CC(NC(=O)NCc1ccccc1Cl)c1ccccn1 (configuration not stated)	-11.1%
O=C(CCCOc1cccc(F)c1)N1CCCC(n2cncn2)C1 (configuration not stated)	-13.2%
CCN(Cc1ccccc1)Cc1nc2c(cnn2C)c(=O)[nH]1	2.86%
O=C(NCCCn1cccn1)NCC(c1ccco1)N1CCCC1 (configuration not stated)	-13.3%
CCn1c(C)nnc1CN(C)C1CCN(CCS(=O)(=O)CC)C1 (configuration not stated)	-1.17%
CC(=O)NC1CCCN(C(=O)NCc2cccnc2)C1 (configuration not stated)	-10.5%
Cc1noc(C2CCCN(C(=O)c3cc(Cl)ccc3F)C2)n1 (configuration not stated)	2.66%
CCOCC1c2c(cnn2C)CCN1C(=O)c1ccncn1 (configuration not stated)	-141%
O=S(=O)(C1CC1)N1CCC[C@]2(C[C@@H](Oc3ccccn3)CO2)C1	-144%
CS(=O)(=O)N1CCC2(CC1)COC(COc1cccnc1)C2 (configuration not stated)	7.61%
O=C(Nc1ccccc1)C1CN(Cc2ccco2)CC12CCOCC2 (configuration not stated)	-3.2%
CCN(CC)c1ncnc2c1CCN(C(=O)Cc1ccccn1)CC2	3.13%
CNC(=O)[C@H]1C[C@H]2OCC[C@H]2N(CCOc2ccc(Cl)cc2)C1	-104%
Cc1cccc(CN2CCO[C@H]3[C@H](Oc4ccccn4)CC[C@@H]32)n1	-4.65%
c1cncc(CN2CC[C@@H]3O[C@H](COCCN4CCCC4)CC[C@@H]32)c1	-156%
